Data taken from ChEMBL document CHEMBL3758131, “Towards new 5-HT7 antagonists among arylsulfonamide derivatives of (aryloxy)ethyl-alkyl amines: Multiobjective based design, synthesis, and antidepressant and anxiolytic properties” (Eur J Med Chem, 2016).
Active and inactive are the calls of the source. The rule behind the calls is not given here.

What was measured:
[1] = target: T1, 5-hydroxytryptamine receptor 1A (Homo sapiens, UniProt P08908); test: Displacement of [3H]-8-OH-DPAT from human 5-HT1A receptor expressed in HEK293 cells after 1 hr; type: cell-based
T1 sequence (P08908 whole entry): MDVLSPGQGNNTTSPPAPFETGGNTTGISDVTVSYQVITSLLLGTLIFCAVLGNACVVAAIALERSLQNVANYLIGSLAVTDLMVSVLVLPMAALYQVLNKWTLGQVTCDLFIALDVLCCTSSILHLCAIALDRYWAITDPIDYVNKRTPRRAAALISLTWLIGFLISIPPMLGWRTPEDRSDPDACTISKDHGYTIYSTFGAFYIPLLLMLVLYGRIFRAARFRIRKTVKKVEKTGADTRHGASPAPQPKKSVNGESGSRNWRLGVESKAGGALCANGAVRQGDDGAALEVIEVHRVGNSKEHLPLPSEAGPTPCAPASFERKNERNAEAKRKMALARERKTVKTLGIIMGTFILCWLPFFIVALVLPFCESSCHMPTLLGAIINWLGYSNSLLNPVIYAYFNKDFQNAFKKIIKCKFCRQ
In short: (§1)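 Competition binding on membranes from HEK293 cells stably expressing human 5-HT7b or 5-HT1A. Incubation 1 h, at 37 °C for 5-HT7b and at room temperature for 5-HT1A. Non-specific binding defined with 10 µM 5-HT.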

[2] = target: T2, 5-hydroxytryptamine receptor 7 (Homo sapiens, UniProt P34969); test: Displacement of [3H]-5-CT from human 5-HT7B receptor expressed in HEK293 cells after 1 hr; type: cell-based; in short: as §1
T2 sequence (P34969 whole entry): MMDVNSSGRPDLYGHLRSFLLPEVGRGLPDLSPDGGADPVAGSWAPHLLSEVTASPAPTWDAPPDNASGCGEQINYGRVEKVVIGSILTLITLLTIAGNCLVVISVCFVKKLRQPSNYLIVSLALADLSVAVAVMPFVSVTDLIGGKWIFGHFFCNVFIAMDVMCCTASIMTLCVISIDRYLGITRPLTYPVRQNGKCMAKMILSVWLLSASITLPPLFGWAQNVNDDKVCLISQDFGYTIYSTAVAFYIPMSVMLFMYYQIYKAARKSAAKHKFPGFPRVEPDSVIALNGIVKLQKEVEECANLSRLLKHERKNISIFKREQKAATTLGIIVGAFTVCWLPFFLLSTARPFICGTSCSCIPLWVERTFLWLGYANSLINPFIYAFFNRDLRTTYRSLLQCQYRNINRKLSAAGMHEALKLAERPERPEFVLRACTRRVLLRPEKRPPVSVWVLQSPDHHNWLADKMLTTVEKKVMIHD

Homo sapiens = organism: Homo sapiens; test: Selectivity index ratio of Ki for human 5-HT1A receptor to Ki for human 5-HT7B
Mus musculus [3] = test: Toxicity in ip dosed C57BL/6J mouse assessed as effect on spontaneous locomotory activity at MED measured over 1 min 15 secs; type: organism-based; conditions: in vivo
Mus musculus [4] = test: Toxicity in ip dosed C57BL/6J mouse assessed as effect on spontaneous locomotory activity at MED measured over 6 mins; type: organism-based; conditions: in vivo, 0.1 h
In short: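 Mice habituated 30 min in individual cages, then ambulation counted over a period matching each behavioural test: 6 min for the tail suspension test and 1 min 15 s for the four-plate test. Compounds given ip at the active doses.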

Mus musculus [5] = test: Antidepressant activity in C57BL/6J mouse assessed as number of events at 40 mg/kg, ip measured over 6 mins by tail suspension test (reference value: 1325.1 +/- 77.8 to 1773.4 +/- 109.9); type: functional
Mus musculus [6] = test: Antidepressant activity in C57BL/6J mouse assessed as average force at 20 mg/kg, ip measured over 6 mins by tail suspension test (reference value: 0.281 +/- 0.018 to 0.359 +/- 0.027 N); type: functional
Mus musculus [7] = test: Antidepressant activity in ip dosed C57BL/6J mouse assessed as reduction in immobility time of mouse by tail suspension test; type: functional; conditions: read-out: MED
Mus musculus [8] = test: Antidepressant activity in ip dosed albino Swiss mouse assessed as decrease in immobility time by forced swim test; type: functional, organism-based
Mus musculus [9] = test: Antidepressant activity in C57BL/6J mouse assessed as average force at 40 mg/kg, ip measured over 6 mins by tail suspension test (reference value: 0.281 +/- 0.018 to 0.359 +/- 0.027 N); type: functional
Mus musculus [10] = test: Antidepressant activity in C57BL/6J mouse assessed as immobility time at 20 mg/kg, ip measured over 6 mins by tail suspension test (reference value: 160.7 +/- 12 to 170.6 +/- 9 sec); type: functional
Mus musculus [11] = test: Antidepressant activity in C57BL/6J mouse assessed as number of events at 10 mg/kg, ip measured over 6 mins by tail suspension test (reference value: 1325.1 +/- 77.8 to 1773.4 +/- 109.9); type: functional
Mus musculus [12] = test: Antidepressant activity in C57BL/6J mouse assessed as immobility time at 40 mg/kg, ip measured over 6 mins by tail suspension test (reference value: 160.7 +/- 12 to 170.6 +/- 9 sec); type: functional
Mus musculus [13] = test: Antidepressant activity in C57BL/6J mouse assessed as immobility time at 10 mg/kg, ip measured over 6 mins by tail suspension test (reference value: 160.7 +/- 12 to 170.6 +/- 9 sec); type: functional
Rattus norvegicus = test: Antidepressant activity in ip dosed Wistar rat assessed as reduction in immobility time of rat by forced swim test; type: functional
In short: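 Male Wistar rats (220-250 g), ip injection 30 min before test. Day 1: 15-min pre-swim in a cylinder with 15 cm of water at 25 °C, then drying under a lamp. Next day: total immobility recorded over the whole 5-min test, with fresh water for each rat.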

Mus musculus [14] = test: Toxicity in ip dosed albino Swiss mouse assessed as effect on spontaneous locomotory activity at MED measured over 2 to 6 mins; type: organism-based; conditions: in vivo
In short: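 Male Albino Swiss mice (22–28 g) received drug i.p. 60 min before testing, in 1% aqueous Tween 80 or distilled water. Each mouse was habituated alone in a plastic cage for 30 min, then ambulation was counted from 2 to 6 min. Groups of 6–10 animals, each used once.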

Mus musculus [15] = test: Antidepressant activity in C57BL/6J mouse assessed as number of events at 20 mg/kg, ip measured over 6 mins by tail suspension test (reference value: 1325.1 +/- 77.8 to 1773.4 +/- 109.9); type: functional
Mus musculus [16] = test: Antidepressant activity in C57BL/6J mouse assessed as average force at 10 mg/kg, ip measured over 6 mins by tail suspension test (reference value: 0.281 +/- 0.018 to 0.359 +/- 0.027 N); type: functional
[17] = target: T2, 5-hydroxytryptamine receptor 7; test: Antagonist activity at human 5-HT7B receptor expressed in CHO cells assessed as inhibition of 5-CT induced cAMP production at 10^-7 M after 30 mins by TR-FRET assay; type: functional, cell-based
[18] = target: T2, 5-hydroxytryptamine receptor 7; test: Antagonist activity at human 5-HT7B receptor expressed in […] cells assessed as inhibition of 5-CT induced cAMP production at 10^-6 M after 30 mins by TR-FRET assay; type: functional, cell-based
[19] = target: 5-hydroxytryptamine receptor 2A (Homo sapiens, UniProt P28223); test: Displacement of [3H]-Ketanserin from human 5-HT2A receptor expressed in HEK293 cells after 1 hr; type: cell-based
5-hydroxytryptamine receptor 2A, sequence (P28223 whole entry): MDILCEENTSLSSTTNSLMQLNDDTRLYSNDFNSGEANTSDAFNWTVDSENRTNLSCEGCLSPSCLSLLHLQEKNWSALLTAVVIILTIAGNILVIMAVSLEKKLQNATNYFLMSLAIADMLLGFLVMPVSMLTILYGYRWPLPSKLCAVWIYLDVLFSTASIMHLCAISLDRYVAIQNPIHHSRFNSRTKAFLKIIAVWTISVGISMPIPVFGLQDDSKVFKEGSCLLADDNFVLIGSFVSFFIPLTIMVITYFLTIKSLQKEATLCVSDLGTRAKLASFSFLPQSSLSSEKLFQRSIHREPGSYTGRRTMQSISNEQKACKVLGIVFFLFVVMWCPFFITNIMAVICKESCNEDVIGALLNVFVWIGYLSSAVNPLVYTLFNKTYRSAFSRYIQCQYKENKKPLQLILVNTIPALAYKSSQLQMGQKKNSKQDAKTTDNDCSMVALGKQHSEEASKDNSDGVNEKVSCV

Row | Compound | Ki [1] [nM] | Ki [2] [nM] | Ratio Ki (Homo sapiens) | other results
1 | CC(C)c1ccccc1OCCN1CCC(NC(=O)Nc2cccc(Cl)c2)CC1 | 591 | 264 | 2 | 
2 | CC(C)c1ccccc1OCCN1CC(NS(=O)(=O)c2cccc(F)c2)C1 | 28 |  |  | 
3 | CC(C)c1ccccc1OCCN1CCC(NS(=O)(=O)c2ccc(N)cc2)CC1 | 502 | 39 | 13 | 
4 | CC(C)c1cccc(OCCN2C3CCC2CC(NS(=O)(=O)c2cccc(Cl)c2)C3)c1 (stereo not given) | 206 | 4 | 52 | 
5 | CC(C)c1cccc(OCCN2C3CCC2CC(NS(=O)(=O)c2cnn(C)c2)C3)c1 (stereo not given) | 431 | 70 | 6 | 
6 | Cn1cc(S(=O)(=O)NC2CCN(CCOc3ccccc3C(C)(C)C)CC2)cn1 | 5550 | 84 | 66 | 
7 | CC(C)c1ccccc1OCCN1CCC(NC(=O)c2ccc(F)cc2)CC1 | 199 | 285 | 1 | 
8 | CC(C)c1cccc(OCCN2C3CCC2CC(NS(=O)(=O)c2cc(F)ccc2F)C3)c1 (stereo not given) | 51 | 4 | 13 | 
9 | O=S(=O)(c1cccc(Cl)c1)N1CC2CC1CN2CCOc1ccccc1-c1ccccc1 (stereo not given) | 2670 | 319 | 8 | 
10 | O=S(=O)(NC1CCN(CCOc2ccccc2C2CCCC2)CC1)c1cccc(Cl)c1 | 556 | 17 | 33 | 
11 | O=S(=O)(NC1CC2CCC(C1)N2CCOc1cccc(-c2ccccc2)c1)c1ccc(F)c(F)c1 (stereo not given) | 74 | 20 | 4 | 
12 | O=S(=O)(c1ccc(F)cc1)N1CC2CC1CN2CCOc1ccccc1-c1ccccc1 (stereo not given) | 1070 | 292 | 4 | 
13 | CC(C)c1ccccc1OCCN1CCC(NC(=O)Nc2ccc(F)cc2)CC1 | 190 | 201 | 1 | 
14 | Nc1ccc(S(=O)(=O)NC2CCN(CCOc3ccccc3-c3ccccc3)CC2)cc1 | 407 | 26 | 16 | 
15 | O=S(=O)(NC1CN(CCOc2ccccc2-c2ccccc2)C1)c1cccc(Cl)c1 | 23 | 20 | 1 | 
16 | CC(C)c1ccccc1OCCN1CC2CC1CN2S(=O)(=O)c1cccc(Cl)c1 (stereo not given) | 393 | 168 | 2 | 
17 | CN(C)CCCC1(c2ccc(F)cc2)OCc2cc(C#N)ccc21 (stereo not given) [CITALOPRAM] |  |  |  | Activity (Mus musculus [3]): Non-toxic; Activity (Mus musculus [4]): Non-toxic; Activity (Mus musculus [5]): 2053.1; Activity (Mus musculus [6]): 0.381 N; minimal effective dose (Mus musculus [7]): 20 mg/kg; inhibition (Mus musculus [8]): Dose-dependent effect; Activity (Mus musculus [9]): 0.398 N; Time (Mus musculus [10]): 103 s; Activity (Mus musculus [11]): 1820.1; Time (Mus musculus [12]): 95.5 s; Time (Mus musculus [13]): 148.7 s; MED (Rattus norvegicus): inactive; Activity (Mus musculus [14]): Non-toxic; Activity (Mus musculus [15]): 1961.3; Activity (Mus musculus [16]): 0.318 N
18 | CC(C)c1cccc(OCCN2C3CCC2CC(NS(=O)(=O)c2ccc(F)c(F)c2)C3)c1 (stereo not given) | 99 | 9 | 11 | 
19 | CN1C(=O)CN=C(c2ccccc2)c2cc(Cl)ccc21 [DIAZEPAM] |  |  |  | Activity (Mus musculus [3]): Non-toxic; Activity (Mus musculus [4]): Non-toxic

Row | Compound | Ki [1] [nM] | Ki [2] [nM] | Ratio Ki (Homo sapiens) | other results
20 | CC(C)(C)c1ccccc1OCCN1CCC(NS(=O)(=O)c2ccc(F)cc2)CC1 | 4570 | 54 | 85 | 
21 | CC(C)c1ccccc1OCCN1CCC(NS(=O)(=O)c2cccc(F)c2)CC1 |  |  |  | inhibition [17]: 70%; inhibition [18]: 99%; Ki [19]: 178 nM
22 | CC(C)Oc1ccccc1OCCN1CCC(NS(=O)(=O)c2ccc(F)cc2)CC1 | 197 | 27 |  | 
23 | CC(C)c1ccccc1OCCN1CC2CC1CN2S(=O)(=O)c1ccc(F)cc1 (stereo not given) | 260 | 162 | 2 | 
24 | O=S(=O)(NC1CCN(CCOc2ccccc2-c2ccccc2)CC1)c1cccnc1 | 536 | 53 | 10 | 
25 | COc1ccccc1OCCN1CCC(NS(=O)(=O)c2ccc(F)cc2)CC1 | 463 | 344 |  | 
26 | CC(C)c1cccc(C(C)C)c1OCCN1CCC(NS(=O)(=O)c2ccc(F)cc2)CC1 | 6150 | 1920 |  | 
27 | O=S(=O)(NC1CC2CCC(C1)N2CCOc1cccc(-c2ccccc2)c1)c1cccc(F)c1 (stereo not given) | 123 | 12 | 10 | 
28 | O=S(=O)(NC1CC2CCC(C1)N2CCOc1cccc(-c2ccccc2)c1)c1ccc(F)cc1 (stereo not given) | 170 | 14 | 12 | 
29 | O=C(Nc1cccc(Cl)c1)NC1CCN(CCOc2ccccc2-c2ccccc2)CC1 | 718 | 198 | 4 | 
30 | CC(C)(C)c1ccccc1OCCN1CCC(NS(=O)(=O)c2cccc(Cl)c2)CC1 | 1850 | 74 | 25 | 
31 | CC(C)c1ccccc1OCCN1CC(NS(=O)(=O)c2ccc(F)cc2)C1 | 45 | 7 | 6 | 
32 | O=C(NC1CCN(CCOc2ccccc2-c2ccccc2)CC1)c1cccc(Cl)c1 | 148 | 197 | 1 | 
33 | Cn1cc(S(=O)(=O)NC2CN(CCOc3ccccc3-c3ccccc3)C2)cn1 | 46 | 40 | 1 | 
34 | Cc1ccccc1OCCN1CCC(NS(=O)(=O)c2ccc(F)cc2)CC1 | 745 | 163 |  | 
35 | CC(C)c1ccccc1OCCN1CCC(NS(=O)(=O)c2cccnc2)CC1 | 371 | 72 | 5 | 
36 | O=S(=O)(NC1CCN(CCOc2ccccc2)CC1)c1ccc(F)cc1 | 1760 | 855 |  | 
37 | O=S(=O)(NC1CCN(CCOc2ccccc2C2CCCC2)CC1)c1ccc(F)cc1 | 373 | 16 | 23 | 
